From ChEMBL document CHEMBL1127806, “Substrate specificity in short-chain phospholipid analogs at the active site of human synovial phospholipase A2” (J Med Chem, 1994)

What was measured:
[1] = Critical micelle concentration determined from the plots of the fluorescence intensity as a function of compound concentration; type: ADME
How it was run: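 Fluorescence of 8-anilino-1-naphthalenesulfonic acid (5 μM) followed as a function of compound concentration. Buffer: 20 mM HEPES pH 7.5 with 2 mM Ca²⁺, no DTNB. cmc read from the intensity-versus-concentration plot.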

[2] = Ratio of catalysis rate (kcat) and Michaelis-Menten constant (Km) of the compound
How it was run: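 Recombinant human synovial PLA₂ (baculovirus-expressed, HPLC-purified) at 14 nM in 20 mM HEPES pH 7.5, 2 mM Ca²⁺, 0.8 mM DTNB. Thioester hydrolysis read at 405 nm as thionitrobenzoate (ε 13 600). Initial rates measured at substrate concentrations up to 100 μM. Apparent kcat/KM taken as the slope of rate versus [S] divided by enzyme concentration.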

[3] = Hydrolysis rate of the compound
How it was run: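 pH-stat at pH 9, titrated with 1 mM NaOH. Substrate 100 μM in deionized water with 2 mM Ca²⁺, under a nitrogen stream. Started with recombinant human synovial PLA₂ (1.69 nmol, 2.41 μg), purified from baculovirus by reversed-phase HPLC; preliminary set used E. coli-expressed enzyme. Rate recorded for 1 h from base consumption.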

[4] = Hydrolysis turn over determined from the plots of the fluorescence assay quantified by HPLC
How it was run: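 Recombinant human synovial PLA2 expressed in E. coli. Turnover of an amine-headgroup (phosphatidylethanolamine) substrate was measured by derivatizing the amine with excess fluorescamine and quantifying the fluorescent derivatives by reversed-phase HPLC. The rate is expressed as nmol·min⁻¹·mg⁻¹ enzyme.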

Compound | CMC [1] | Ratio [2] | Hydrolysis (nmol min-1 mg-1) [3] | CMC [4] [mM]
CCCCCCCCCC(=O)S[C@H](COCc1ccccc1)COP(=O)([O-])OC.[Li+] | 0.2 mM | 5000 l s-1 M-1 | – | –
CCCCCCCC(=O)SC[C@H](COP(=O)([O-])OC)SC(=O)CCCCCCC.[Li+] | 0.03 mM | 408000 l s-1 M-1 | – | –
CCCCC(=O)SC[C@H](COP(=O)([O-])OC)SC(=O)CCCC.[Li+] | > 9 mM | 870 l s-1 M-1 | – | –
CCCCCCOC[C@H](COP(=O)(O)OC)SC(=O)c1ccccc1 | – | < 100 l s-1 M-1 | – | –
CCCCCCCCC(=O)SC[C@H](COP(=O)([O-])OC)SC(=O)CCCCCCCC.[Li+] | < 0.03 mM | 541000 l s-1 M-1 | – | –
CCCCCCCCCC(=O)S[C@H](COCc1ccc(-c2ccccc2)cc1)COP(=O)([O-])OC.[Li+] | 0.1 mM | 2500 l s-1 M-1 | – | –
CCCC(=O)SC[C@H](COP(=O)([O-])OC)SC(=O)CCC.[Li+] | 2.3 mM | 200 l s-1 M-1 | – | –
CCCCCCOC[C@H](COP(=O)(O)OC)SC(=O)CCc1ccccc1 | – | 160 l s-1 M-1 | – | –
CCCCCCC(=O)SC[C@H](COP(=O)([O-])OC)SC(=O)CCCCCC.[Li+] | 0.3 mM | 37700 l s-1 M-1 | – | –
CCC(=O)SC[C@H](COP(=O)([O-])OC)SC(=O)CC.[Li+] | >= 3 mM | < 10 l s-1 M-1 | – | –
CCCCCC(=O)OC[C@H](COP(=O)(O)OC[C@@H]1CCCN1)OC(=O)CCCCC | 0.8 mM | – | 12 | –
CCCCCCCCCC(=O)S[C@H](COCCC(C)(C)C)COP(=O)([O-])OC.[Li+] | 0.4 mM | 627 l s-1 M-1 | – | –
CCCCCCCCOC[C@H](COP(=O)([O-])OC)SC(=O)CCCCCCC.[Li+] | 0.13 mM | 12000 l s-1 M-1 | – | –
CCCCCC(=O)OC[C@H](COP(=O)(O)OC[C@H]1CCCN1)OC(=O)CCCCC | 0.5 mM | – | 13 | –
CCCCCC(=O)OC[C@H](COP(=O)(O)OCCN)OC(=O)CCCCC | – | – | 5.3 | 2.3
CCCCCCOC[C@H](COP(=O)(O)OC)SC(=O)CCC(C)C | – | < 100 l s-1 M-1 | – | –

Compound | CMC [1] | Ratio [2] | Hydrolysis (nmol min-1 mg-1) [3] | CMC [4] [mM]
CC/C=C/C(=O)S[C@H](COCCCCCC)COP(=O)(O)OC | – | < 100 l s-1 M-1 | – | –
CCCCCCCCCC(=O)S[C@H](COCc1ccc(Oc2ccccc2)cc1)COP(=O)([O-])OC.[Li+] | 0.04 mM | 4600 l s-1 M-1 | – | –
CCCCCCCCCC(=O)S[C@H](COC/C=C/c1ccccc1)COP(=O)([O-])OC.[Li+] | 0.04 mM | 19000 l s-1 M-1 | – | –
CC/C=C\CCOC[C@H](COP(=O)([O-])OC)SC(=O)CCCCCCCCC.[Li+] | 0.2 mM | 5900 l s-1 M-1 | – | –
CCCCCC(=O)SC[C@H](COP(=O)(OC)OC)SC(=O)CCCCC | 0.04 mM | < 100 l s-1 M-1 | – | –
CCCCCOC[C@H](COP(=O)(O)OC)SC(=O)CCC | – | < 100 l s-1 M-1 | – | –
CCCCCC(=O)OC[C@H](COP(=O)(O)OCCO)OC(=O)CCCCC | – | – | < 5 | –
CCCCCC(=O)OC[C@H](COP(=O)(O)OC[C@@H](N)C(=O)O)OC(=O)CCCCC | – | – | < 5 | –
CCCCCCCC(=O)S[C@H](COCCC)COP(=O)([O-])OC.[Li+] | 1 mM | 1200 l s-1 M-1 | – | –
CCCCCC(=O)OC[C@H](COP(=O)(O)O[C@@H](C)[C@@H](N)C(=O)O)OC(=O)CCCCC | – | – | < 5 | –
CCCCCC(=O)OC[C@H](COP(=O)(O)OC)OC(=O)CCCCC | – | – | < 5 | –
CCCCCCCC(=O)S[C@H](COCCCCC)COP(=O)([O-])OC.[Li+] | 1.25 mM | 7000 l s-1 M-1 | – | –
CCCCCC(=O)SC[C@H](COP(=O)([O-])OC)SC(=O)CCCCC.[Li+] | >= 3 mM | 1800 l s-1 M-1 | – | –
CCCCCCCCOC[C@H](COP(=O)(O)OC)SC(=O)CCC | – | 3700 l s-1 M-1 | – | –
CCCOC[C@H](COP(=O)([O-])OC)SC(=O)CCC.[Li+] | 3 mM | < 10 l s-1 M-1 | – | –
